Published values pooled from the literature.
Lines come from different studies, so protocols differ.
ABL1 phosphorylated: Tyrosine-protein kinase ABL1, phosphorylated (ABL1, Homo sapiens, UniProt P00519)
ABL1 E255K phosphorylated: Tyrosine-protein kinase ABL1, phosphorylated (ABL1, Homo sapiens, UniProt P00519, E255K)

`C=CC(=O)N1CCC([C@@H]2CCNc3c(C(N)=O)c(-c4ccc(Oc5ccccc5)cc4)nn32)CC1` gave an inhibition of 5% (Tyrosine-protein kinase ABL1, non-phosphorylated (ABL1, Homo sapiens, UniProt P00519, H396P); enzyme activity, inhibitor; 1 µM).
The remaining binding of `C1=C/COCc2cc(ccc2OCCN2CCCC2)Nc2nccc(n2)-c2cccc(c2)COC/1` is reported as 27% (ABL1 phosphorylated; binding; 0.1 µM).
`N#Cc1ccc(NC(=O)Nc2ccccc2)cc1` gave a remaining binding of 92% (ABL1 E255K phosphorylated; cell-free assay, competition with immobilised ligand; 25 µM).
`Cc1ccc(NC(=O)c2ccnc(C(F)(F)F)c2)cc1-c1cc(OCCO)nc(N2CCOCC2)c1` gave a remaining binding of 100% (Tyrosine-protein kinase ABL1 (ABL1, Homo sapiens, UniProt P00519, M351T); binding; 1 µM).
With `CCCCC(=O)Nc1ccc(-c2ccc3ncn(CCC)c(=O)c3c2)cn1` the remaining binding was 97% (Tyrosine-protein kinase ABL1, phosphorylated (ABL1, Homo sapiens, UniProt P00519, F317L); binding, competition with immobilised ligand; 0.5 µM).
The inhibition of `CC#CC(=O)N1CCC[C@H]1c1nc(-c2ccc(C(=O)Nc3ccccn3)cc2)c2c(N)nccn12` is reported as 22% (Tyrosine-protein kinase ABL1, phosphorylated (ABL1, Homo sapiens, UniProt P00519, Y253F); enzyme activity, inhibitor; 1 µM).
`CN1CCN(C(=O)c2ccc(NC(=O)Nc3ccc(N(C)c4ccnc(Nc5ccc(CS(C)(=O)=O)cc5)n4)cc3)cc2)CC1` gave a remaining binding of 30% (ABL1 phosphorylated; binding, competition with immobilised ligand; 1 µM).
`CO[C@@H]1[C@H](N(C)C(=O)c2ccccc2)C[C@H]2O[C@]1(C)n1c3ccccc3c3c4c(c5c6ccccc6n2c5c31)C(=O)NC4` has an inhibition of 0% (Tyrosine-protein kinase ABL1, non-phosphorylated (ABL1, Homo sapiens, UniProt P00519, Q252H); enzyme activity, inhibitor; 1 µM).
The remaining binding of `C[C@H]1CC[C@H](n2c3cnccc3c3cnc(Nc4ccc5c(n4)CCN(C(=O)CO)C5)nc32)CC1` is reported as 77% (ABL1 E255K phosphorylated; binding, competition with immobilised ligand; 1 µM).
The remaining signal of `COc1ccc2oc(-c3ccc4nc(N)oc4c3)c/c(=N\c3ccccc3NC(=O)CCN)c2c1` is reported as 103% (Tyrosine-protein kinase ABL1 (ABL1, Homo sapiens, UniProt P00519, T315I); cell-free assay; 1 µM).
